Only some compounds are listed: those with a hit (about 3.9% of all), similar ones and a draw of the others.
FLuc stim CS – FLuc activators, initial screening, artefact control for FLuc-dependent activation tests, biochemical, ATPlite luminescence | Luciferin 4-monooxygenase (Photinus pyralis), P08659 | ATPlite luciferase biochemical, 10 min; 0 = ATP-free wells, 1 = DMSO control | activation factor at 10 µM | 200,000 tested, under 10 active;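 active means luciferase activation factor, scaled between plate controls, of at least 2 with compound at 10 µM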
Target sequence (P08659 whole entry, looked up): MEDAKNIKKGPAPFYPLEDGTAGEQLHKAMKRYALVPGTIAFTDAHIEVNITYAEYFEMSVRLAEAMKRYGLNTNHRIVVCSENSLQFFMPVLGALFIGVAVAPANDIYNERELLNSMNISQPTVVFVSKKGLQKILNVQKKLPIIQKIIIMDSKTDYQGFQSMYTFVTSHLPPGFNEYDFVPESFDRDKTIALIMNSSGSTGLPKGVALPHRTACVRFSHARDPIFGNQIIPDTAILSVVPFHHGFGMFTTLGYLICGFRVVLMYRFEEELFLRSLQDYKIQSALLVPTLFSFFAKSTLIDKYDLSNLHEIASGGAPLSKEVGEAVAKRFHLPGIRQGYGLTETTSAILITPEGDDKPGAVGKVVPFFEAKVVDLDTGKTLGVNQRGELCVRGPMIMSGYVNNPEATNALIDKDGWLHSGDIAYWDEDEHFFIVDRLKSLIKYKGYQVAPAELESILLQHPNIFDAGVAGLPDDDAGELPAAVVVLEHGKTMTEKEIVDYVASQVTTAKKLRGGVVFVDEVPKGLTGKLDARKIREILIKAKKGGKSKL
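System: cell-free luciferase reagent; medium: PBS as buffer for the ATP substrate; doses: test compounds dosed from 2 mM stocks in 100% DMSO; incubation: 10 min, room temperature; measured by: luminescence from luciferase reaction; read-out: luciferase activation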
NF-kB expr up – activators of NF-kB expression in neurons, primary screen, cell-based, HTS. 190,000 compounds, 1.6% hits. fold change at 12.5 µM. human neuronal cells, NF-kB reporter expression; active compounds read high; in the data active means fold change above about 3.3
Rad51 HR inh – human RAD51 strand exchange inhibitors, primary screen, biochemical, fluorescence; DNA repair protein RAD51 homolog 1 (Homo sapiens), Q06609; hRad51 DNA strand exchange, fluorescence dequenching; inhibition, % at 10 µM; 200,000 compounds, 0.085% hits; AID 1385, 2008;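 active means inhibition above 40% at the single screening dose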;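 further: 0% = DMSO control wells and 100% = blanks with heterologous ssDNA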
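Test system: preformed human Rad51 ssDNA filaments. Compound dosing: single dose, 10 µM final compound. Incubation: filaments 15 min 37 °C, then compound 30 min. Technique: FRET fluorescence dequenching, excitation 485 nm, emission 520 nm. Read-out basis: percent inhibition from fluorescence, normalised to plate control and blank means. Benchmarks: plate controls and plate blanks.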
STAT1 act – STAT1 signaling activators, primary screen, cell-based, HTS, luciferase reporter | NIH 3T3 STAT1-luciferase reporter, IFN-gamma, luminescence; 100% = IFN-gamma alone, no compound | activation (% of control), % at 5.5 µM | 200,000 compounds, 2.6% hits;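 active means activation above the screen-wide mean activation plus 3 SD, cut at about 130% in these data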;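 further: raw ratio to IFN-gamma control signal so 100% means no change and 0% no light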
APP 5'UTR act – activators of APP 5'UTR luciferase reporter, primary screen, SH-SY5Y cells | SH-SY5Y APP 5'UTR luciferase reporter, luminescence; zero percent = DMSO vehicle wells | activation, % at 2 µM | 190,000 compounds, 1% hits | AID 1276, 2008;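 active means activation above a set limit, based on mean plus 3 SD of controls, cut at about 140% in these data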
FLuc inhib CS – firefly luciferase enzyme inhibitors, primary screen, artefact control for luciferase-based inhibitor screens, biochemical, luminescence, ATPLite | inhibition, % at 10 µM | 10 min | 200,000 compounds, 1.5% hits;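 active means inhibition above about 50% when tested at 10 µM, limit read from the data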
Active calls of the source: *; / = not tested or not shown.

SMILES	FLuc stim CS	NF-kB expr up	Rad51 HR inh	STAT1 act	APP 5'UTR act	FLuc inhib CS
COc1cccc(OC)c1C(=O)NC(=S)Nc1ccc2c(c1)OCCO2	0.9	0.71	1.6	83.0	32.1	10.6
COCCCn1c(=S)[nH]c2c(sc3ccccc32)c1=O	1	1.67	12.5	103.4	-6.5	1.6
COc1ccc2cc(C#N)c(SCC(=O)N3CCCC3)nc2c1	1.1	1.62	-19.9	99.6	-1.2	-6.8
CNC(=O)c1c(NC(=O)c2cc(-c3cc(C)c(C)cc3O)n[nH]2)sc2c1CCCC2	/	/	33.8	/	/	/
CNC(=O)/C(C#N)=C/c1ccc(-c2ccc(Cl)cc2)o1	0.9	1.88	15.4	141.7*	58.1	9.0
Cc1ccc(C(=O)NCC(=O)OCC(=O)c2ccc3c(c2)NC(=O)CO3)cc1C	0.9	1.29	17.7	102.5	-0.2	5.9
O=C(O)c1cc(-c2ccc3c(c2)OCO3)nc2ccc(Br)cc12	0.3	1.17	-1.6	102.0	20.4	71.9*
O=C(NC(=S)Nc1ccc2c(c1)OCCO2)c1ccccc1F	0.5	7.37*	11.6	149.2*	159.2*	50.4*
Cc1cc(C(=O)Nc2sc3c(c2C#N)CCC(C)C3)no1 (stereo not drawn)	0.3	1.07	/	138.7*	66.5	72.5*
Cc1ocnc1C(=O)Nc1ccc(Cl)cc1	0.9	1.81	-2.7	130.7*	28.2	6.2
O=C(COc1ncnc2cc(Cl)ccc12)c1ccccc1	/	/	4.2	/	/	/
COc1ccccc1Cn1c(-c2ccco2)nc2nc3ccccc3nc21	/	/	6.3	115.7	13.7	/
Cc1ccc(O)c(/C=N/NC(=O)c2[nH]ncc2Br)c1	0.3	8.05*	/	131.4*	-1.5	74.0*
Cc1ccccc1/C=C1\OC(=O)c2ccccc21	1	1.78	/	102.7	12.2	1.0
COc1ccccc1C(=O)Nc1ccc(N2CCCCC2)cc1	0.3	4.94*	0.7	139.5*	167.6*	71.3*
CC(=O)c1ccc(N/C=C\C(=O)c2ccc(C)cc2)cc1	0.8	1.03	-0.9	148.1*	127.4	17.0
CCN(CC)C(=O)c1sc2nc(-c3ccc(OC)cc3)cn2c1C	0.6	2.89	/	143.0*	116.9	44.7
COCCN(CCOC)C(=O)COC(=O)c1cc([N+](=O)[O-])ccc1Cl	/	/	10.0	/	/	/
O=c1c2cc(-c3ccccc3)sc2nc2n1CCC2	0.3	4.24*	-0.6	139.3*	187.2*	67.9*
O=C(Nc1ccccc1)Nc1ncc([N+](=O)[O-])s1	0.7	4.09*	4.1	68.5	120.0	27.4
Cc1ccc(NC(=O)C2CC(=O)N(Cc3ccco3)C2)cc1 (stereo not drawn)	/	/	3.7	/	/	/
Cc1ccccc1C(=O)Nc1ccccc1C(=O)N/N=C\c1ccco1	0.8	1.16	1.2	98.9	17.8	23.4
CCOC(=O)C1CCN(c2ncnc3c2nnn3Cc2ccccc2Cl)CC1	1	1.09	55.4*	97.8	2.3	-4.3
O=C(CC(c1ccccc1)c1ccco1)Nc1nccs1 (stereo not drawn)	1	1.04	/	88.4	-0.3	-3.0
O=C(Nc1ccc(N2CCCCCC2)cc1)c1ccccc1Cl	0.9	4.71*	-3.5	147.0*	106.6	7.6
SMILES	FLuc stim CS	NF-kB expr up	Rad51 HR inh	STAT1 act	APP 5'UTR act	FLuc inhib CS
Cc1ccc(C(=O)NCCCc2ccccc2)s1	0.9	2.48	/	124.6	65.2	9.6
COC(=O)c1nc(N)sc1C	1.1	1.19	-9.9	100.1	3.3	-7.7
O=C(/C=C/c1ccccc1Cl)c1ccccc(=O)c1O	1	26*	/	85.1	10.2	1.1
O=C(Nc1ccc(N2CCCCC2)cc1)c1ccccn1	0	0.43	1.2	10.7	-41.0	97.4*
O=C(O)c1cccc(N/N=C/c2ccc(-c3ccccc3)cc2)c1	0.5	16.3*	1.3	55.1	68.0	49.9
O=c1c2ccccc2nnn1CSc1nc2ccccc2[nH]1	1	2.16	-0.4	135.0*	65.8	1.5
Cc1nc2c(-c3ccccc3)c[nH]n2c(=O)c1Cc1ccccc1	0.9	1.06	-0.3	141.5*	92.5	8.9
CCN(C(=O)COC(=O)/C=C/c1ccccc1)C1CCCCC1	1	1	-1.8	95.7	-8.0	-2.5
CCOc1ccc(C(=O)/C=C/c2cn(CN3CCN(C)CC3)c3ccccc23)cc1	0.9	3.42*	-8.4	110.7	21.0	6.7
N#Cc1cc2c(nc1SCc1nc3ccccc3[nH]1)CCC2	0.2	1.55	-1.2	127.3	248.0*	78.0*
COc1ccc(C(=O)N=c2sc3ccccc3n2C)cc1	0.3	8.06*	-7.3	141.1*	162.8*	69.1*
N#Cc1c(NC(=O)c2cc(C3CC3)on2)sc2c1CCC2	1	1.44	-0.4	/	9.1	-4.5
CC(=N/O)/C(C)=N\NC(=O)c1ccccn1	0.5	2.2	11.2	101.8	39.9	51.2*
CCCn1nnc(NC(=O)c2ccc(Cl)cc2Cl)n1	0.7	1.97	5.8	130.9*	57.7	25.5
Nc1nc2c(s1)COc1ccccc1-2	1	1.41	-2.7	104.3	4.8	-0.3
Cc1nn(-c2nc3ccccc3s2)c(C)c1Oc1ccccc1O	0.9	2.59	2.1	94.6	184.4*	10.4
O=C(CCC1CCCN(C(=O)CCN2CCCCC2=O)C1)NCc1ccccc1F (stereo not drawn)	1	1.82	13.3	101.2	11.9	1.6
CCOc1ccc(-c2cn(-c3ccc(OC)cc3)c(SC)n2)cc1	1	3.8*	4.8	143.6*	127.7	4.8
Cc1ccc(C(=O)/C=C/Nc2ccc3c(c2)OCO3)cc1	0.2	5.95*	-3.3	131.9*	95.1	79.6*
CCC(Sc1nc(N)c(NC(=O)c2ccc(OC)cc2)c(=O)[nH]1)C(=O)O (stereo not drawn)	1.1	1.15	-0.1	101.8	-0.4	-6.2
CCCc1nc2ccc(NC(C)=O)cc2c(=O)n1Cc1ccc(Cl)cc1	1	3.66*	-3.4	142.6*	104.6	-2.0
Cc1cc(N2C(=O)[C@@H]3[C@H](C2=O)[C@@H]2C[C@H]3C(Br)C2Br)no1 (stereo partly drawn)	/	/	19.0	/	/	/
Cc1cccc(N2NC(=O)/C(=C/c3ccc(-c4ccc(Cl)c(C(=O)O)c4)o3)C2=O)c1	1	3.94*	2.7	89.7	9.4	2.3
Cc1ccc2nc(SCC(=O)Nc3cc(C(F)(F)F)ccc3N3CCOCC3)[nH]c2c1	1	3.57*	-6.8	108.9	-94.4	-3.4
